Shown are actives, neighbours in structure and some others; about 12% of the full set was active somewhere.
Dynein transport: dynein cargo transport inhibition | 3617.4 mouse cells, GR-EGFP nuclear translocation imaging; test concentration mostly 20 µM; stimulated with dexamethasone, 1 µM; stronger effect = lower value | z-score, hits read low | 220,000 tested, 0.47% active | AID 1381;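 active means plate z-score of nuclear minus cytoplasmic receptor signal below a set negative limit, without overly bright fluorescence or cell loss, cut at about -3.5 in these data, passing the limit was not always enough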;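 further: z-score of nuclear minus cytoplasmic ring GR-EGFP intensity difference per well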
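Buffer or medium: tet-free, stripped-serum medium; Also added: dexamethasone, 1.0 µM final; Technique: high-content fluorescence imaging after fixation; Times: 48 h induction, 1 h compound, 30 min dex at 37 °C; Read-out: per-cell GR-EGFP intensity, nucleus versus surrounding cytoplasmic ring, well-averaged.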
bCat nuc transl: modulators of beta-catenin nuclear translocation; nuclear translocation activity, % at 5 µM; AID 1665; HeLa beta-catenin nuclear translocation, immunofluorescence imaging; 190,000 tested, 0.3% active;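 active means nuclear translocation activity above 50% at 5 µM, with a well cell count of 50 or more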;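 further: per-cell ratio of nuclear to cytoplasmic median beta-catenin stain intensity; plate controls were DMSO negative control for no effect and GSK-3 inhibitor IX positive control for full effect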
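System: Human HeLa cells, endogenous beta-catenin | Compound dosing: 5 µM primary, 0.02–20 µM confirmation | Timing: 24 h compound exposure at 37°C, 5% CO2 | Measured by: Fluorescence imaging of beta-catenin antibody stain plus DAPI | Read-out basis: % activation of per-cell nuclear versus cytoplasmic median beta-catenin signal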
CHOP inh: blocks CHOP induction under ER stress; CHO-K1 CHOP-promoter luciferase, tunicamycin-induced, 15-18 h; inhibition, % at 10 µM; 220,000 tested, 3.8% active;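 active means compounds that reduced the stress-induced luciferase reporter signal by more than about 70% of percent inhibition, limit read from the data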;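 further: 0% = tunicamycin plus vehicle and 100% = wells without tunicamycin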
Lmaj promast: inhibitors of Leishmania major promastigote growth; inhibition, % at 10 µM; 200,000 tested, 9% active; Leishmania major promastigotes, resazurin fluorescence viability; in the data active means inhibition above about 50%;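 further: promastigotes grown with compound for 44 hours at 28 °C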
Autophagy mod: alters autophagy in cells. MEF GFP-LC3 puncta imaging; test concentration mostly 10 µM. 190,000 tested, 0.98% active. calls only at 10 µM (by protocol);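 active means percentage of spot-positive cells more than 3 SD above its plate mean, without a fluorescence outlier flag or 80% toxicity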;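 further: spot-positive cell cutoff set from DMSO-treated cells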
MT stabilizer: microtubule stabilizers in HeLa cells; HeLa tubulin immunostaining HCS, 24 h; share of cells brighter than vehicle mean+2SD; % tubulin-high responders, % at 10 µM; 200,000 tested, 0.83% active; AID 2205;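 active means plate Z-score above 3 for both tubulin-high and condensed-nucleus cell shares, with cell loss under 80%, at 10 µM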;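 further: anti alpha tubulin signal scored within the nucleus-defined area of each cell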
* = called active by the depositor; i = inactive; . = not tested or not shown; + = active, no number.

SMILES	Dynein transport	bCat nuc transl	CHOP inh	Lmaj promast	Autophagy mod	MT stabilizer
CN1C2CCC1/C(=C\c1ccc(F)cc1)C(=O)/C2=C/c1ccc(F)cc1	0.39	-2	29	75*	i	4
Cc1cc(NC(=O)CCC(=O)N(Cc2cccs2)C(C(=O)NC2CCCC2)c2ccccc2)no1 (stereo unspecified)	-0.014	0	25	94*	i	6
O=C(Cc1ccc(-c2ccccc2)cc1)NCc1cccnc1	1.6	45	4	11	i	13*
O=C(O)CC(CNS(=O)(=O)c1ccccc1)c1ccccc1 (stereo unspecified)	-0.29	0	3	-4	i	4
COC(=O)C1=C(C)N(c2ccccc2)/C(=C/c2cccs2)C1=O	-0.29	-2	-34	51*	i	5
COc1ccc(C(=S)N2CCN(c3cccc(Cl)c3)CC2)c(OC)c1	-0.38	107*	28	-6	i	18*
O=c1oc2ccccc2c(Nc2cc3ccccc3cc2O)c1[N+](=O)[O-]	2.3	23	2	19	i	17*
CCOC(=O)c1cc(C)n(-c2ccc(Cl)cc2)c1C	-0.2	-1	-12	.	.	.
O=C(COc1ccc(C(=O)c2ccccc2)cc1)NCc1ccc(F)cc1	0.056	158*	39	0	i	9.7*
COc1ccc(S(=O)(=O)Nc2cc3c4c(oc3c3ccccc23)CC(C)(C)CC4=O)cc1	-1.4	1	36	100*	i	20*
Cc1ccc(NCCC(=O)c2cccs2)cc1C	0.72	-6	5	43	i	2
CCOc1ccc(N2C(=O)CC(Sc3nnnn3-c3ccccc3)C2=O)cc1 (stereo unspecified)	-3.2	-2	108*	1	+	2
COc1cc(/C=C/c2noc(-c3ccccc3O)n2)cc(OC)c1OC	-0.0049	0	54	11	i	3
O=C(CSc1ncnc2c1nnn2-c1ccc(F)cc1)NCC1CCCO1 (stereo unspecified)	-1.2	0	-20	41	i	4
CCOC(=O)c1cnc(-c2ccccc2)nc1N1CC(C)OC(C)C1 (stereo unspecified)	-0.07	2	-6	11	i	2
CC(=O)c1c(C)[nH]c(C(=O)OCC(=O)N2c3ccccc3NC(=O)C2(C)C)c1C	-0.51	-3	9	56*	i	2
CC(=O)N1CCC(=NNc2ccc(S(=O)(=O)N3CCOCC3)cc2[N+](=O)[O-])CC1	0.036	6	-16	-2	i	2
CCOc1ccccc1C1CC(=O)Nc2cc3c(cc21)OCO3 (stereo unspecified)	-0.53	2	.	11	i	29*
C=CSc1sc(Cl)c(N(CC)CC)c1[N+](=O)[O-]	-1.2	-1	8	6	i	4
COc1ccc(S(=O)(=O)N2CCC(C(=O)Nc3ccc(F)cc3)CC2)c2cccnc12	-0.37	0	0	14	i	3
CCCCOc1ccc(C2C(C(=O)c3ccc(C)o3)=C(O)C(=O)N2CC2CCCO2)cc1 (stereo unspecified)	-0.26	.	40	53*	i	3
COC(=O)c1sc2ccccc2c1-n1cccc1C(=O)C(=O)Nc1ccc(F)cc1	0.013	0	-10	3	i	3
Cc1cc(CN2CCN(CCC#N)CC2)c(O)c(C2(C)CCCCC2)c1	2.6	.	64	22	i	2
O=S(=O)(c1ccc(-c2csc(Nc3ccc(F)cc3)n2)cc1)N1CCCC1	-0.2	.	90*	64*	i	4
Cc1cccc(OCCC(=O)N(C)CC(=O)Nc2cccc3ccccc23)c1	-0.05	1	33	2	i	4
SMILES	Dynein transport	bCat nuc transl	CHOP inh	Lmaj promast	Autophagy mod	MT stabilizer
O=C(Nc1cc(F)cc(F)c1)c1ccc(NCCCN2CCCCCC2)c([N+](=O)[O-])c1	2	0	22	91*	i	5
CN1CCN(CCC(=O)N/N=C/c2cc([N+](=O)[O-])ccc2O)CC1	0.83	-4	49	100*	i	5
CC(C)Cn1c(C(C)C)nc([N+](=O)[O-])c1Sc1ccc(Cl)cn1	-0.013	.	11	41	i	6
COc1ccc(/C=C/C(=O)Nc2cc(S(=O)(=O)N3CCOCC3)ccc2C)cc1OC	-0.22	-3	-1	2	i	4
Cc1ccccc1C(=O)Nc1cccc(NC(=S)NC(=O)c2cccs2)c1	1.2	0	26	-8	i	2
Cc1cc(Cl)ccc1OCCCC(=O)OCC(=O)c1c(N)n(C)c(=O)n(C)c1=O	-0.88	1	3	.	.	.
CCn1cc(Cl)c(C(=O)N2N=C3/C(=C/c4cccs4)CCCC3C2c2cccs2)n1 (stereo unspecified)	1.1	1	83*	18	i	2
O=C(Nc1ccc(Br)cn1)c1cccc2c1-c1ccccc1C2=O	1.4	1	-16	1	i	36*
CCOc1ccccc1C1CC(=O)NC(SCC(=O)Nc2nccs2)=C1C#N (stereo unspecified)	-0.12	3	21	7	i	2
Cc1ccccc1OCC1Cc2c(nc(N)c(C#N)c2N)O1 (stereo unspecified)	-0.43	-2	15	1	i	1
COC(=O)Cc1cc(=O)[nH]c(/N=C(\N)Nc2ccc(C(C)C)cc2)n1	-0.58	1	16	1	i	.
COc1ccc(NC(=O)CC2C(=O)N(c3ccc(OC)cc3)C(=O)N2Cc2ccc(OC)c(OC)c2)cc1 (stereo unspecified)	-1.2	-3	-2	3	i	4
NC(=O)COC(=O)c1ccc(Cl)c(S(=O)(=O)N(Cc2ccccc2)c2ccc(Cl)cc2)c1	-0.19	3	85*	-1	i	6
O=C1/C(=C\c2ccc(O)cc2)SC(=S)N1c1cccnc1	-1.3	1	78*	-4	i	4
Cc1cccc(NC(=S)NNC(=S)NC2CCCCC2)c1C	2	1	20	2	i	2
CCCCC(=O)Nc1cccc(C(=O)N/N=C/c2ccc(OC)cc2OC)c1	1.8	2	12	100*	i	6
COc1ccc(CNC(=O)c2cc(-c3cc(C)cc(C)c3O)n[nH]2)cc1	-0.74	0	-6	.	.	.
Cc1ccc(NC(=O)COC(=O)c2ccc([N+](=O)[O-])o2)cc1S(=O)(=O)N1CCCCC1	-0.73	1	7	-5	i	3
O=C(Nc1ccc(F)cc1)c1sc2cc(C(F)(F)F)cnc2c1-c1cccs1	0.76	.	49	56*	i	1
